Series [1] concerns human CFTR. Conditions: 20 µM; oocyte expression system; ref Stahl et al., 2012; cited from earlier work.
Series [2] relates to PS120 cells. As to the kind of experiment: MTT assay on non–CFTR-expressing cells. The class given is cell-based, hamster. To be noted: 24 h. The gist of the method: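 PS120 cells in 1% serum were exposed to increasing test compound concentrations for 24 h. They were then incubated 1 h with 0.5 mg mL−1 MTT in phenol red-free DMEM:F12 with 5% serum at 37°C. Cells were lysed in 10% SDS/0.01 N HCl overnight and OD read at 562 nm. Values were normalised to vehicle, means (SEM) of eight experiments.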

Series [3] addresses T1, volume-sensitive outwardly rectifying Cl− conductance (VSORC) (Mus musculus, UniProt Q80WG5).
T1 sequence (Q80WG5 1-810): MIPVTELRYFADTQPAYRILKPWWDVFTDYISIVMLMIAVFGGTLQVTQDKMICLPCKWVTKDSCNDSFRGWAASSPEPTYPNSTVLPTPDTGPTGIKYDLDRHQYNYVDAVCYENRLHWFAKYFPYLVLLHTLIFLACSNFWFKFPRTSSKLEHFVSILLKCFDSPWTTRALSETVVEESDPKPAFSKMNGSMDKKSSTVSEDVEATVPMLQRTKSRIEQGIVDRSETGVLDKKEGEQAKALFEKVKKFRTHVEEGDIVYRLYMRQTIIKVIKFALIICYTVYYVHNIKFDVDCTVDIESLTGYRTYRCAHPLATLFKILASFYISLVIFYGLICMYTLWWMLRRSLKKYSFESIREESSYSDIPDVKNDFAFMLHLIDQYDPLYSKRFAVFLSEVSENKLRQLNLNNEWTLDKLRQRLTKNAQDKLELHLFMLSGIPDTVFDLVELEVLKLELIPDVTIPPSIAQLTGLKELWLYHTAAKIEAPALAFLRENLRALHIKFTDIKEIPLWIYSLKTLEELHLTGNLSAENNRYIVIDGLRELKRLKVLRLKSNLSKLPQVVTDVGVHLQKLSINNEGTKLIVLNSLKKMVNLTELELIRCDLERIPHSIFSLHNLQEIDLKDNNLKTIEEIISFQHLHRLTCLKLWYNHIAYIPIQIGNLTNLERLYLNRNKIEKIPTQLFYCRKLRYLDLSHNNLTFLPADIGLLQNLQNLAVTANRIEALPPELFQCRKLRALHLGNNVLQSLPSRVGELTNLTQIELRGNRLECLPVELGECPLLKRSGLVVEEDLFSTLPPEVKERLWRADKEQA
The format is cell-based. To be noted: CFTR-expressing cells. The procedure, abridged: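 Ruptured whole-cell patch clamp on kidney cells. Pipette: 140 mM NMDGCl, 10 HEPES pH 7.4, 5 EGTA, 5 MgATP. VSORC was activated by switching from a mannitol-containing NMDGCl bath (320–330 mOsm) to a mannitol-free one (285–290 mOsm). Test compound (0.5–10 µM) was perfused after 3–4 min. Cells were held at −40 mV with 400 ms steps from −100 to +100 mV. Slopes (−100 to −60 and +60 to +100 mV) were normalised to the hypotonic maximum; 5–6 cells.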

The subject of series [4] is kidney PCT cells (CFTR-expressing). Briefly: LIVE/DEAD cell viability/cytotoxicity assay. The class given is cell-based, mouse. Conditions: 24 h. The procedure, abridged:
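Confluent mouse kidney PCT monolayers in 1% serum were exposed to the test compound (0.5–50 µM) for 24 h. Live cells were stained with calcein-AM (green) and dead cells with […] (red). Green and red pixels were quantified on three micrographs per well. Values were normalised to 100% live cells in controls, as means ±SEM of 3–6 experiments.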

The test system of series [5] is shark 'CFTR-like' protein. Conditions: 25 µM; oocyte expression system; ref Stahl et al., 2012; cited from earlier work.
In series [6] the test system is kidney PCT cells (CFTR-expressing). Briefly: MTT assay on CFTR-expressing cells. The class given is cell-based, mouse. To be noted: 24 h. In general terms: Tetrazolium dyes change colour on reduction, which living cells bring about.
Series [7] has as its system Ca2+-dependent Cl− conductance (CaCC). Briefly: whole-cell patch-clamp, ionomycin-activated CaCC in CFTR-expressing kidney cells. The class given is cell-based, mouse. The procedure, abridged:
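Ruptured whole-cell patch clamp on kidney cells, with the NMDGCl pipette solution (5 EGTA, 5 MgATP, pH 7.4). CaCC was activated with 2 µM ionomycin, and test compound (1, 5, 10 µM) was perfused once current peaked. Cells were held at −40 mV with 400 ms steps from −100 to +120 mV. Slopes (+60 to +120 mV) were normalised to the uninhibited maximum; 5–6 cells. IC50 came from Hill fits.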
In general terms: The patch-clamp technique gives a direct electrical read-out from membranes.

Series [8] addresses CFTR-like Cl− conductance (Mus musculus, UniProt P26361). The class given is cell-based. The procedure, abridged: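 Ruptured whole-cell patch clamp on cultured kidney DCT cells. CFTR current activated with forskolin (1–10 µM); once fully developed (3–4 min), test compound was perfused at rising concentrations (0.5, 1, 5, 10 µM). Holding potential −40 mV; eleven 400-ms steps from −100 to +100 mV in +20 mV increments. Current read 350 ms after pulse onset; mean ±SEM of six to eight cells.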

Usually IC50 stands for the concentration that inhibits the measured activity by half.

Sequence of CFTR-like Cl− conductance (P26361 whole entry, the tested form may be a part): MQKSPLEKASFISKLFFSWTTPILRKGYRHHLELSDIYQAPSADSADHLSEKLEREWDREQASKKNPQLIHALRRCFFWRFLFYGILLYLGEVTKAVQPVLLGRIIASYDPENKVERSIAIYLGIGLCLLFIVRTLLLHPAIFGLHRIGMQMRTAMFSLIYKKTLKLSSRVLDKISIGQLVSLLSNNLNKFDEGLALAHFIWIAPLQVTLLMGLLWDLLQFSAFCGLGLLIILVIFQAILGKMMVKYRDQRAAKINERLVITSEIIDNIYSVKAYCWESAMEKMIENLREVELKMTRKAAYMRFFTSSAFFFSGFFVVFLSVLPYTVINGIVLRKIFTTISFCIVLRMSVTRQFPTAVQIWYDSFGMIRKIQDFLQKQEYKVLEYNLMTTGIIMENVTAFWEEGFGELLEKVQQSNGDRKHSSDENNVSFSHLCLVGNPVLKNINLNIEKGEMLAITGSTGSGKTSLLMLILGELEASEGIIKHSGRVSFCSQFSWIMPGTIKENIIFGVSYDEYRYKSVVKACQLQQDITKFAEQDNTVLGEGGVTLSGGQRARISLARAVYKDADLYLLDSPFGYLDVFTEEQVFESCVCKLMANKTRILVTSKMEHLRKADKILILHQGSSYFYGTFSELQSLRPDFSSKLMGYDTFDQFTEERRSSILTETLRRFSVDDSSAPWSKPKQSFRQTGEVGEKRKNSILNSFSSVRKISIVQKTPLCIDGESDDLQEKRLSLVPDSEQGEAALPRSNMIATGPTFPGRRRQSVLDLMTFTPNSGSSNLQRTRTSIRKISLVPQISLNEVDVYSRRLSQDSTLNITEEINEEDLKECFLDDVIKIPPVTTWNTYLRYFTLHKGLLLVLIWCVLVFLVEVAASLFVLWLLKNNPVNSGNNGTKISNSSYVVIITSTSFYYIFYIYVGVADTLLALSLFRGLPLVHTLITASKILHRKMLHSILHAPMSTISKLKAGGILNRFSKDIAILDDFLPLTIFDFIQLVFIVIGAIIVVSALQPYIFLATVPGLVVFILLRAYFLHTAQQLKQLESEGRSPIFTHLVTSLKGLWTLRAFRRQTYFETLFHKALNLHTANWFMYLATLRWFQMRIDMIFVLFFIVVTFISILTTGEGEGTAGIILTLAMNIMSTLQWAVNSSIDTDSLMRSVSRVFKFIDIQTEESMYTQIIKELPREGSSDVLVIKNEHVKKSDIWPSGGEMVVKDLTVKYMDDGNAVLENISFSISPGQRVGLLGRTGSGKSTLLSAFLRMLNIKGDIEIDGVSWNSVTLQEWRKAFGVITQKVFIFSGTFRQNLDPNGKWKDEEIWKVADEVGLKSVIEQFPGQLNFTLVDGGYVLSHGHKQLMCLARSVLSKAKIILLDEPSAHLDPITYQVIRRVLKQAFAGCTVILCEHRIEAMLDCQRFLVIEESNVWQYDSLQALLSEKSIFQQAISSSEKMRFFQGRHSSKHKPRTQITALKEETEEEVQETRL

Consider `O=C(O)c1ccc(C=C2SC(=S)N(c3cccc(C(F)(F)F)c3)C2=O)cc1` [CFTRinh-172, 3-[(3-trifluoromethyl)phenyl]-5-[(4-carboxyphenyl)methylene]-2-thioxo-4-thiazolidinone], for which the “inhibition of human CFTR” value in series [1] is given as around 50%. For the same compound, the “concentration decreasing cell viability (MTT)” value in series [2] worked out at 5 µM. The “inhibition of VSORC” value in series [3] (10 µM, negative and positive potentials) was around 50%. Besides, the IC50 in series [3] (read-out: IC50 towards VSORC-mediated Cl− currents, either at negative or positive potentials) came to 12 µM. The “effect on VSORC conductance” value in series [3] (up to 1 µM) is “did not affect”. Besides, the “effect on cell viability (live/dead labelling)” value in series [4] (50 µM) is listed as “induced cell death”; in series [4] (1 to 20 µM), “no significant effect on cell viability”. Besides, the “inhibition of shark 'CFTR-like' protein” value in series [5] was 10%. The “effect on cell viability (MTT)” value in series [6] (20 µM and even 10 µM) is “marked effect”; in series [6] (50 µM) it was “dramatic decrease of the cell viability”. Further, in series [7] (5 µM), the “inhibition of the CaCC” value is “no noticeable inhibition”. The “effect on the CaCC” value in series [7] (up to 10 µM, ionomycin 2 µM) is listed as “did not affect”. In addition, in series [8] (5 µM), the “inhibition of the CFTR conductance” value was “full inhibition”. For the same compound, in series [8] (forskolin-activated, tested 0.5, 1, 5, 10 µM), the “concentration of maximal inhibition of the CFTR-like current” value is 5 µM.
With `O=C(O)c1cc([N+](=O)[O-])ccc1NCCCc1ccccc1` [NPPB, 5-nitro-2-(3-phenylpropylamino)-benzoic acid], the “inhibition of the remaining fraction of the VSORC current” value in series [3] (100 µM, after CFTRinh-172) was “completely inhibited”.

(Values after publication PMC4128068 (British Journal of Pharmacology, 2014).)
